The structures appear in SMILES notation.

A short description of the data set: Toxicity liver stage against HepG2, at 10uM. Format: cell-based. Details: test concentration 10 uM, cell line HepG2-A16-CD81EGFP. The note with it: human, HepG2-A16-CD81EGFP cells; read-out: INHIBITION
A digest of the protocol:
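Uninfected HepG2-A16-CD81EGFP cells, 3 × 10^3 per well, 1536-well, plated on prespotted compound at 10 μM final, parasite-free screening media added to match infected plates; puromycin 10 μM positive, DMSO 0.5% negative; run in parallel with 48 h PbLuc assay at 37 °C, 5% CO2; viability by CellTiter-Glo luminescence, normalized to controls.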
In the case of `O=C(O)c1ccnc(-c2ccnc(N3CCC4(CCO4)CC3)n2)c1`, the cytotoxicity at 10 µM is -10.7%.

Regarding `CNC(=O)CN1CCC(CN(C)Cc2ccc(C)cc2C)CC1`, the cytotoxicity at 10 µM is 4%.

Turning to `CCOc1cccc(CNC(=O)CN2CCC3(CCOC3)C2)c1` (centres undefined), the cytotoxicity at 10 µM was -42.1%.

On to `Cc1cc(C)cc(-c2ccc(CC3(C(=O)O)CCOCC3)cc2)c1`, for which the cytotoxicity at 10 µM came out at 4.81%.

In the case of `Cc1[nH]nc(CCC(=O)N2CCc3ncnc(NCCO)c3CC2)c1C`, the cytotoxicity at 10 µM was -0.781%.

In the case of `CCOC(=O)c1ccc(N2CCN(Cc3c(C)nn(C)c3Cl)CC2)nc1`, the cytotoxicity at 10 µM was determined as 20.5%.

With `c1ccc(Cc2noc(CN3CCOC(Cn4cncn4)C3)n2)cc1` (centres undefined), the cytotoxicity at 10 µM was 1.28%.

For the molecule `O=C(O)CC[C@@H]1CN(c2ncnc3[nH]ccc23)CC[C@@H]1N1CCOCC1`, the cytotoxicity at 10 µM was -15.8%.

`CCOc1ccccc1CCNC(=O)NCC(O)c1ccsc1` (centres undefined): the cytotoxicity at 10 µM was -2.23%.

On to `c1cnc(N2CCOCC3(CCCN(Cc4cccs4)C3)C2)nc1` (centres undefined), for which the cytotoxicity at 10 µM is -68.3%.

As for `CC(C)c1nc(C2CCCN2CC(=O)Nc2ccc(Cl)cn2)no1` (centres undefined), the cytotoxicity at 10 µM was -3.13%.

For the molecule `COCC(O)CN(C)c1cc(C(F)(F)F)nc(-c2cccnc2)n1` (centres undefined), the cytotoxicity at 10 µM is 7.02%.

Take `O=C(NCCc1ccn(-c2ccccc2)n1)N1CCCC(O)C1` (centres undefined): the cytotoxicity at 10 µM was -41.8%.

In the case of `COc1ncnc(N(C)C)c1NC(=O)c1cscc1C`, the cytotoxicity at 10 µM is -1.7%.

For the molecule `COc1ccc(OCC(=O)NC(C)c2ccccc2)c(C(=O)O)c1` (centres undefined), the cytotoxicity at 10 µM was 2.4%.

As to `COc1cc(F)ccc1CC(=O)N1CC[C@H]2C(=O)NCCO[C@H]2C1`, the cytotoxicity at 10 µM is -108%.

On to `Oc1ccc(N2CCN(Cc3ccc(F)cc3Br)CC2)cc1`, for which the cytotoxicity at 10 µM was -13.2%.

On to `Cc1nc(CN2C[C@@H]3CN(C(=O)C4CC4)C[C@@H]3C2=O)cs1`, for which the cytotoxicity at 10 µM was determined as 4.19%.

As for `c1ccc(CN2CCCn3nnc(Cn4cccc4)c3C2)nc1`, the cytotoxicity at 10 µM came out at 8.37%.

Consider `CC(=O)N1CCN(CCNc2snc(Cl)c2C#N)CC1`, for which the cytotoxicity at 10 µM was determined as 5.69%.

Take `Cc1ccc2nc(-c3cnc(N)nc3)cc(C(=O)N(C)C)c2c1`: the cytotoxicity at 10 µM turned out to be 14%.

Turning to `Cc1occc1C(=O)N(CCN(C)C)Cc1ccccn1`, the cytotoxicity at 10 µM worked out at 7.65%.

Turning to `Cc1cccc(CN2CCC3(CC2)NC(=O)CC3c2ccccc2)n1` (centres undefined), the cytotoxicity at 10 µM was -0.508%.

As to `CCOCC1CN(C(=O)Cc2ccsc2)Cc2ccnn2C1` (centres undefined), the cytotoxicity at 10 µM is -71.4%.

On to `Cc1cc(C)n(CCNCc2cc(-c3ccccc3)c[nH]c2=O)n1`, for which the cytotoxicity at 10 µM is -2.47%.

In the case of `CCc1noc(C(C)Sc2nnc(C3CC3)n2CC(N)=O)n1` (centres undefined), the cytotoxicity at 10 µM is -148%.

For the molecule `CN1CCCN(c2nccc(-c3c[nH]c4ccc(Br)cc34)n2)CC1`, the cytotoxicity at 10 µM was -9.99%.

Turning to `Cc1cc(NCc2ccco2)nc2[nH]nc(N)c12`, the cytotoxicity at 10 µM is -43.6%.

Take `O=C(NCC1(O)COCCN(Cc2cccc(O)c2)C1)c1cnccn1` (centres undefined): the cytotoxicity at 10 µM is -6.49%.

Take `CC(NC(=O)c1nc(=O)[nH][nH]1)c1ccc(OCC2CC2)c(F)c1` (centres undefined): the cytotoxicity at 10 µM is -5.75%.

On to `O=C(c1cc(F)ccc1F)C1CCN(C(=O)c2cnccn2)CC1`, for which the cytotoxicity at 10 µM was -27.2%.

For `Cc1ccc(S(=O)(=O)Nc2cnn(C3CCOCC3)c2)cc1C`, the cytotoxicity at 10 µM came to 13.5%.

Regarding `O=C(CC1CSc2nccc(=O)n21)NCc1ccco1` (centres undefined), the cytotoxicity at 10 µM was -7.2%.

For the molecule `Cc1ocnc1C(=O)N(C)[C@@H]1CC[C@@H](Oc2ccccc2)[C@@H]1O`, the cytotoxicity at 10 µM was -0.658%.

On to `CCS(=O)(=O)N1CCc2c(cccc2NC(=O)NCCOC)C1`, for which the cytotoxicity at 10 µM worked out at 2.17%.

Consider `COCc1noc(CCC(=O)c2ccc3c(c2)OCCO3)n1`, for which the cytotoxicity at 10 µM was 0.923%.

In the case of `c1cnc(N2C[C@H]3CN(CC4CCOC4)C[C@H]3C2)nc1` (some centres undefined), the cytotoxicity at 10 µM is -5.09%.

As for `COC(=O)C(NC(=O)COC1CCCCC1)c1ccccc1` (centres undefined), the cytotoxicity at 10 µM is -21.4%.

With `CCN(Cc1noc(C2CCC2)n1)C(=O)c1cn2ccsc2n1`, the cytotoxicity at 10 µM came to 5.44%.

The values are drawn from ChEMBL document CHEMBL4513216, “Probing the Open Global Health Chemical Diversity Library for Multistage-Active Starting Points for Next-Generation Antimalarials” (ACS Infect Dis, 2020).
